In brackets after ≈: the same amount, converted by molar mass. Bridge positions count the residues as written; N and C are the ends. Square brackets hold non-standard residues; d marks the D form. Peptide text beside a SMILES is read from it. * marks the point of attachment. Phe(4-NH2) = Nc1ccc(C[C@H](N)C(=O)O)cc1; dGly(nOct) = CCCCCCCC[C@@H](N)C(=O)O; Gly(octyl) = CCCCCCCC[C@H](N)C(=O)O; Octanoyl = CCCCCCCC(=O)*; Dab = NCC[C@H](N)C(=O)O
What was measured:
[1] = system: Klebsiella pneumoniae; assay: Antibacterial activity against multidrug resistant Klebsiella pneumoniae ATCC 700603 after 18 hrs by 2 fold serial dilution method; type: functional
Outline: (§1)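 Overnight cultures at 37 °C in nutrient or Mueller Hinton broth with shaking were diluted 50-fold in MHB and grown 1.5–3 h to mid-log phase. The inoculum was 5×10^5 CFU/mL in MHB. Compounds were 2-fold serially diluted, final 32 to 0.015 μg/mL. After 18 h at 37 °C, the MIC was read visually as the lowest concentration with no visible growth.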

[2] = system: Escherichia coli; assay: Antibacterial activity against Escherichia coli ATCC 25922 after 18 hrs by 2 fold serial dilution method; type: functional
Outline: (§2)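 Overnight cultures in nutrient or Mueller Hinton broth at 37 °C with shaking, diluted 50-fold into fresh MHB and grown 1.5–3 h to mid-log. Inoculum 5×10^5 CFU/mL in 2-fold serial dilutions, final range 32 to 0.015 μg/mL. MIC read visually after 18 h at 37 °C as the lowest concentration with no visible growth.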

[3] = system: Staphylococcus aureus; assay: microbe, parasite or virus in culture; settings: ATCC 25923, 18 h
[4] = system: Acinetobacter baumannii; assay: Antibacterial activity against clinical isolate carbapenem and polymyxin resistant Acinetobacter baumannii Ptyela 100734512:2 after 18 hrs by 2 fold serial dilution method; type: functional
Outline: (§3)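 Polymyxin-resistant clinical isolates were grown overnight at 37 °C in NB or MHB with shaking, diluted 50-fold in MHB and grown 1.5–3 h to mid-log phase. The inoculum was 5×10^5 CFU/mL. Compounds were 2-fold broth serial dilutions, final 32 to 0.015 μg/mL; the polymyxin controls ran 128–0.06 μg/mL. The MIC was the lowest concentration with no visible growth after 18 h at 37 °C.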

[5] = system: Klebsiella pneumoniae; assay: Antibacterial activity against Klebsiella pneumoniae ATCC 13883 after 18 hrs by 2 fold serial dilution method; type: functional; outline: as §2
[6] = system: Klebsiella pneumoniae; assay: Antibacterial activity against Klebsiella pneumoniae ATCC BAA-2146 expressing NDM-1 after 18 hrs by 2 fold serial dilution method; type: functional; outline: as §1
[7] = system: Klebsiella pneumoniae; assay: Antibacterial activity against clinical isolate carbapenem and polymyxin resistant Klebsiella pneumoniae Koprana 100650661:1 after 18 hrs by 2 fold serial dilution method; type: functional; outline: as §3
[8] = system: Pseudomonas aeruginosa; assay: Antibacterial activity against clinical isolate polymyxin resistant Pseudomonas aeruginosa FADDI-PA070 after 18 hrs by 2 fold serial dilution method; type: functional; outline: as §3
[9] = system: Pseudomonas aeruginosa; assay: Antibacterial activity against clinical isolate polymyxin resistant Pseudomonas aeruginosa PA9704 after 18 hrs by 2 fold serial dilution method; type: functional; outline: as §3
[10] = system: Klebsiella pneumoniae; assay: Antibacterial activity against clinical isolate carbapenem and polymyxin resistant Klebsiella pneumoniae 138-16357-20362 after 18 hrs by 2 fold serial dilution method; type: functional; outline: as §3
[11] = system: Acinetobacter baumannii; assay: Antibacterial activity against Acinetobacter baumannii ATCC 19606 after 18 hrs by 2 fold serial dilution method; type: functional; outline: as §2
[12] = system: Pseudomonas aeruginosa; assay: Antibacterial activity against Pseudomonas aeruginosa ATCC 27853 after 18 hrs by 2 fold serial dilution method; type: functional; outline: as §2
[13] = Cytotoxicity against human HepG2 cells after 24 hrs by resazurin assay; type: cell-based; settings: HepG2 cells
[14] = Klebsiella pneumoniae, 700603, 18 h

Row | Compound | MIC [1, 14] [µg/mL] | MIC ([2]; ATCC 25922, 18 h) [µg/mL] | MIC [3] [µg/mL] | MIC ([4]; Ptyela 100734512:2, 18 h) [µg/mL] | MIC ([5]; ATCC 13883, 18 h) [µg/mL] | MIC ([6]; ATCC BAA-2146, 18 h) [µg/mL] | MIC ([7]; Koprana 100650661:1, 18 h) [µg/mL] | MIC ([8]; FADDI-PA070, 18 h) [µg/mL] | MIC ([9]; PA9704, 18 h) [µg/mL] | MIC ([10]; 138-16357-20362, 18 h) [µg/mL] | MIC ([11]; ATCC 19606, 18 h) [µg/mL] | MIC ([12]; ATCC 27853, 18 h) [µg/mL] | CC50 at 24 h [13] [µM] | other results
1 | CCCCCCCC(=O)N[C@@H](CCN)C(=O)N[C@H](C(=O)N[C@@H](CCN)C(=O)N[C@H]1CCNC(=O)[C@H]([C@@H](C)O)NC(=O)[C@H](CCN)NC(=O)[C@H](CCNC(=O)[C@@H](N)CCCNC(=N)N)NC(=O)[C@H](CC(C)C)NC(=O)[C@@H](Cc2ccccc2)NC(=O)[C@H](CCN)NC1=O)[C@@H](C)O | 0.5 (≈ 0.372 µM) | 0.5 (≈ 0.372 µM) | > 32 | > 32 | 4 (≈ 2.97 µM) | 1 (≈ 0.743 µM) | > 32 | > 32 | > 32 | > 32 | 4 (≈ 2.97 µM) | 2 (≈ 1.49 µM) | – | –
2 | CCCCCCCC(=O)N[C@@H](CCN)C(=O)N[C@H](C(=O)N[C@@H](CCN)C(=O)N[C@H]1CCNC(=O)[C@H]([C@@H](C)O)NC(=O)[C@H](CCN)NC(=O)[C@H](Cc2ccc(N)cc2)NC(=O)[C@H](CC(C)C)NC(=O)[C@@H](Cc2ccccc2)NC(=O)[C@H](CCN)NC1=O)[C@@H](C)O | 1 (≈ 0.799 µM) | 0.5 (≈ 0.4 µM) | > 32 | > 32 | 8 (≈ 6.39 µM) | 2 (≈ 1.6 µM) | > 32 | 32 (≈ 25.6 µM) | > 32 | > 32 | 4 (≈ 3.2 µM) | 8 (≈ 6.39 µM) | – | –
3 | CCCCCCCC(=O)N[C@@H](CCN)C(=O)N[C@H](C(=O)N[C@@H](CCN)C(=O)N[C@H]1CCNC(=O)[C@H]([C@@H](C)O)NC(=O)[C@H](CCN)NC(=O)[C@H](CCCNC(=N)N)NC(=O)[C@H](CC(C)C)NC(=O)[C@@H](Cc2ccccc2)NC(=O)[C@H](CCN)NC1=O)[C@@H](C)O | 0.5 (≈ 0.401 µM) | 0.25 (≈ 0.201 µM) | > 32 | 32 (≈ 25.7 µM) | 4 (≈ 3.21 µM) | 0.5 (≈ 0.401 µM) | > 32 | 32 (≈ 25.7 µM) | > 32 | > 32 | 0.5 (≈ 0.401 µM) | 1 (≈ 0.803 µM) | – | –
4 | CN[C@@H](CC(C)C)C(=O)N[C@H]1C(=O)N[C@@H](CC(N)=O)C(=O)N[C@H]2C(=O)N[C@H]3C(=O)N[C@H](C(=O)N[C@@H](C(=O)O)c4cc(O)cc(O)c4-c4cc3ccc4O)[C@H](O)c3ccc(c(Cl)c3)Oc3cc2cc(c3O[C@H]2O[C@@H](CO)[C@H](O)[C@@H](O)[C@@H]2O[C@@H]2C[C@@](C)(N)[C@@H](O)[C@@H](C)O2)Oc2ccc(cc2Cl)[C@H]1O | – | – | – | – | – | – | – | – | – | – | – | – | > 300 | –
5 | CCCCCCCC(=O)NCC(=O)N[C@@H](CCN)C(=O)N[C@H](C(=O)N[C@H]1CCNC(=O)[C@H]([C@@H](C)O)NC(=O)[C@H](CCN)NC(=O)[C@H](CCN)NC(=O)[C@H](CC(C)C)NC(=O)[C@@H](Cc2ccccc2)NC(=O)[C@H](CCN)NC1=O)[C@@H](C)O (Octanoyl-G[Dab]T[Dab][Dab][dF]L[Dab][Dab]T; lactam 4-C) | 8 (≈ 6.98 µM) | 16 (≈ 14 µM) | > 32 | > 32 | 32 (≈ 27.9 µM) | 16 (≈ 14 µM) | > 32 | > 32 | > 32 | > 32 | > 32 | 2 (≈ 1.74 µM) | > 300 | –
6 | CCCCCCCC(=O)N[C@@H](CCN)C(=O)N[C@H](C(=O)N[C@@H](CCN)C(=O)N[C@H]1CCNC(=O)[C@H]([C@@H](C)O)NC(=O)[C@H](CCN)NC(=O)[C@H](CCN)NC(=O)[C@H](CC(C)C)NC(=O)[C@@H](Cc2ccccc2)NC(=O)[C@H](CCCNC(=N)N)NC1=O)[C@@H](C)O (Octanoyl-[Dab]T[Dab][Dab]R[dF]L[Dab][Dab]T; lactam 4-C) | 32 (≈ 25.7 µM) | 16 (≈ 12.8 µM) | > 32 | > 32 | > 32 | 32 (≈ 25.7 µM) | > 32 | > 32 | > 32 | > 32 | > 32 | 32 (≈ 25.7 µM) | > 300 | –
7 | CCCCCCCC(=O)N[C@@H](CCN)C(=O)N[C@H](C(=O)N[C@@H](CCN)C(=O)N[C@H]1CCNC(=O)[C@H]([C@@H](C)O)NC(=O)[C@H](CCN)NC(=O)[C@H](CCN)NC(=O)[C@H](CC(C)C)NC(=O)[C@@H](Cc2ccccc2)NC(=O)[C@H](CCNC(=O)[C@@H](N)CCCNC(=N)N)NC1=O)[C@@H](C)O (Octanoyl-[Dab]T[Dab][Dab][Dab](Arg)[dF]L[Dab][Dab]T; lactam 4-C) | 16 (≈ 11.9 µM) | 32 (≈ 23.8 µM) | > 32 | > 32 | 32 (≈ 23.8 µM) | 16 (≈ 11.9 µM) | > 32 | > 32 | > 32 | > 32 | 32 (≈ 23.8 µM) | 32 (≈ 23.8 µM) | > 300 | –
8 | CCCCCCCC(=O)N[C@@H](CCN)C(=O)N[C@H](C(=O)N[C@@H](CCN)C(=O)N[C@H]1CCNC(=O)[C@H]([C@@H](C)O)NC(=O)[C@H](CCN)NC(=O)[C@H](CCN)NC(=O)[C@H](CC(C)C)NC(=O)[C@@H](Cc2ccccc2)NC(=O)[C@H](CCNC(=O)[C@@H](N)CCC(=O)O)NC1=O)[C@@H](C)O (Octanoyl-[Dab]T[Dab][Dab][Dab](Glu)[dF]L[Dab][Dab]T; lactam 4-C) | > 32 | > 32 | > 32 | > 32 | > 32 | 32 (≈ 24.3 µM) | > 32 | > 32 | > 32 | > 32 | > 32 | > 32 | > 300 | –
9 | CCCCCCCC[C@@H]1NC(=O)[C@@H](Cc2ccccc2)NC(=O)[C@H](CCN)NC(=O)[C@@H](NC(=O)[C@H](CCN)NC(=O)[C@@H](NC(=O)[C@H](CCN)NC(=O)CCCCCCC)[C@@H](C)O)CCNC(=O)[C@H]([C@@H](C)O)NC(=O)[C@H](CCN)NC(=O)[C@H](CCN)NC1=O (Octanoyl-[Dab]T[Dab][Dab][Dab][dF][Gly(octyl)][Dab][Dab]T; lactam 4-C) | – | – | – | – | 4 (≈ 3.21 µM) | – | – | – | – | – | 2 (≈ 1.61 µM) | 1 (≈ 0.803 µM) | – | –
10 | CCCCCCCC[C@H]1NC(=O)[C@H](CCN)NC(=O)[C@@H](NC(=O)[C@H](CCN)NC(=O)[C@@H](NC(=O)[C@H](CCN)NC(=O)CCCCCCC)[C@@H](C)O)CCNC(=O)[C@H]([C@@H](C)O)NC(=O)[C@H](CCN)NC(=O)[C@H](CCN)NC(=O)[C@H](CC(C)C)NC1=O (Octanoyl-[Dab]T[Dab][Dab][Dab][dGly(nOct)]L[Dab][Dab]T; lactam 4-C) | – | – | – | – | 1 (≈ 0.825 µM) | – | – | – | – | – | 1 (≈ 0.825 µM) | 4 (≈ 3.3 µM) | – | –
11 | CCCCCCCC(=O)N[C@@H](CCN)C(=O)N[C@H](C(=O)N[C@@H](CCN)C(=O)N[C@H]1CCNC(=O)[C@H]([C@@H](C)O)NC(=O)[C@H](CCN)NC(=O)[C@H](CCN)NC(=O)[C@H](CC(C)C)NC(=O)[C@@H](Cc2ccccc2)NC(=O)[C@H](Cc2ccc(N)cc2)NC1=O)[C@@H](C)O (Octanoyl-[Dab]T[Dab][Dab][Phe(4-NH2)][dF]L[Dab][Dab]T; lactam 4-C) | > 32 | > 32 | > 32 | > 32 | > 32 | – | > 32 | > 32 | > 32 | > 32 | > 32 | > 32 | > 300 | –
12 | GENTAMICIN | – | – | – | – | – | – | – | – | – | – | – | – | – | MIC [1]: 8 µg/mL; MIC [2]: 0.25 µg/mL; MIC [4]: > 32 µg/mL; MIC [5]: 0.25 µg/mL; MIC [6]: > 32 µg/mL; MIC [7]: > 32 µg/mL; MIC [8]: 32 µg/mL; MIC [9]: > 32 µg/mL; MIC [10]: 1 µg/mL; MIC [11]: 32 µg/mL; MIC [12]: 1 µg/mL

Source: ChEMBL document CHEMBL3774373, “Activity and Predicted Nephrotoxicity of Synthetic Antibiotics Based on Polymyxin B” (J Med Chem, 2016)
